# Source: article PMC5754937 (Indian Journal of Pharmacology, 2017)
# Where a name gives a salt, the structure may show the parent alone.
# Key:
# Caco-2 cell monolayers = assay: Caco-2 bidirectional permeability assay; assay type: in vitro ADME; details: A-to-B and B-to-A
# [1] = In vivo pharmacokinetics in male BALB/c mice
# Visceral leishmaniasis = details: cited from earlier work
# [2] = Metabolic stability in pooled mouse liver microsomes; assay type: in vitro ADME
# In short: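 Microsomes pooled from ~100 B6C3F1 mice (9–10 weeks old). Triplicate incubations: 25 μM test compound with 0.25 mg/mL protein in 50 mM phosphate (pH 7.4), 0.1% DMSO, preincubated 5 min at 37°C, then started with 1 mM NADPH. Samples taken at 0–60 min and quenched in ice-cold 10% perchloric acid with internal standard. LC-MS/MS peak-area ratios used; t½ from substrate disappearance. No-NADPH and heat-inactivated controls included.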
compound,measurement,setting,value
"NC[C@@H]1O[C@H](O[C@H]2[C@@H](O)[C@H](O[C@@H]3[C@@H](O)[C@H](N)C[C@H](N)[C@H]3O[C@H]3O[C@H](CO)[C@@H](O)[C@H](O)[C@H]3N)O[C@@H]2CO)[C@H](N)[C@@H](O)[C@@H]1O [paromomycin, Paromomycin sulfate]",Caco-2 permeability (in words),Caco-2 cell monolayers,negligible permeability
same,Caco-2 permeability (in words),Caco-2 cell monolayers; listed as Paromomycin,low permeability
same,Plasma clearance as % of hepatic (liver) blood flow,"[1]; IV, mice",< 10%
same,clearance,"[1]; male, BALB/c, mouse, plasma, iv, 15 mg/kg, CL, normal saline",8 mL/min/kg
same,Cure rate,"Visceral leishmaniasis; after 6 months, treatment with paromomycin i.m.",About 95%
same,Toxicity (in words),Visceral leishmaniasis; i.m. route,no nephrotoxicity and reversible ototoxicity
same,Stability in mouse liver microsomes (in words),[2],unstable
